In the EternaBench riboswitch data:

System: MS2 coat protein
Assay: apparent Kd, MS2 coat protein; higher = weaker binding; RNA-MaP array; FMN 200 µM where present
How it was run: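 Stalled E. coli RNA polymerase transcribed each design on Illumina sequencing-chip clusters. The clusters were titrated with SNAP-549-labelled MS2 coat protein, starting at 0.7 or 1.5 nM and doubling up to 3 µM, first without ligand and then with constant ligand, in 100 mM Tris-HCl pH 7.5, 80 mM KCl, 4 mM MgCl2, BSA, DTT, yeast tRNA and Tween-20. Green signal was normalised to red-channel RNA signal and to the control-cluster median Fmax. The apparent Kd is the median of filtered binding-curve fits made for each cluster.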

[1] = designed as: OFF switch for flavin mononucleotide, no ligand
[2] = ligand present: flavin mononucleotide, designed as: OFF switch for flavin mononucleotide
[3] = designed as: ON switch for flavin mononucleotide, no ligand
[4] = ligand present: flavin mononucleotide, designed as: ON switch for flavin mononucleotide

AAGUUUAACGAAGGAUAUGGUUACAUGAGGAUCACCCAUGUAUUUUUUGUGAUCUUGUUUAAGUUCCAGAAGGUCGUAUACAUA
apparent Kd [1]: 95.4 nM | apparent Kd [2]: 305 nM

AAUAAACACACAGGAUAUAGCAUCGACGUUGCGAACUUAGCGACGUCGAUGCUAGAAGGGUGAAAACAUGAGGAUCACCCAUGU
apparent Kd [3]: 73.3 nM | apparent Kd [4]: 19.2 nM

AAUAAACGCACAGGAUAUAGCAUCGACGUUGAGAACUUAAAGACGUCGAUGCUAGAAGGGUGAAAACAUGAGGAUCACCCAUGU
apparent Kd [3]: 87.6 nM | apparent Kd [4]: 18.7 nM

AAUAAACUCACAGGAUAUAGCAUCGUCGGUAUGAACUUAAAGACGACGAUGCUAGAAGGGUGACCACAUGAGGAUCACCCAUGU
apparent Kd [3]: 903 nM | apparent Kd [4]: 114 nM

AAUAACAGAGGAUAUACUAUUUUAUGUGUUUGUUGUUUUAAACAUGAGGAUCACCCAUGUAGAAGGCUGAAUGA
apparent Kd [1]: 22.8 nM | apparent Kd [2]: 27.6 nM

AAUAACAGAGGAUAUACUAUUUUAUGUGUUUGUUGUUUUGAACAUGAGGAUCACCCAUGUAGAAGGCUGAUUGA
apparent Kd [1]: 42.6 nM | apparent Kd [2]: 45.3 nM

AAUAACAGAGGAUAUACUGUUUUAUGUAUUUAUUAUUUUAAACAUGAGGAUCACCCAUGUAGAAGGCUGAAUGA
apparent Kd [1]: 23.8 nM | apparent Kd [2]: 22 nM

AAUAACAGAGGAUAUACUGUUUUAUGUGUUUAUUAUUUUGAACAUGAGGAUCACCCAUGUAGAAGGCUGAAUAA
apparent Kd [1]: 23.9 nM | apparent Kd [2]: 21 nM

AAUAACAGAGGAUAUACUGUUUUAUGUGUUUGUUGUUUUGAACAUGAGGAUCACCCAUGUAGAAGGCUGAGUAA
apparent Kd [1]: 29.1 nM | apparent Kd [2]: 25.9 nM

AAUAACAGAGGAUAUACUGUUUUAUGUGUUUGUUGUUUUGAACAUGAGGAUCACCCAUGUAGAAGGCUGAUUAA
apparent Kd [1]: 35.3 nM | apparent Kd [2]: 33.5 nM

AAUAAGCUAGGAUAUACAUGAGGAUCACCCAUGUGAGGGCACCGCCGGCGCGGGCCCGGUAGAAGGAGCAAUAA
apparent Kd [1]: 14.2 nM | apparent Kd [2]: 13.2 nM

AAUAAUAAUGUCAGGAUAUCUAGAGCCUCGGCUCUAGAGAAGGGACAUGAGGAUCACCCAUGUCACUCAAUAAU
apparent Kd [1]: 17.9 nM | apparent Kd [2]: 24.3 nM

AAUACAUGAGGAUCACCCAUGUGCAUUGUUUAAGAGGAAGCACAGGAUAUGCAGCCAAUCGGUUAGCAGAAGGGUGACUUCAAC
apparent Kd [3]: 85.2 nM | apparent Kd [4]: 81.6 nM

AAUAGGGUCGUAAUAGCUAGCACAUGAGGAUCACCCAUGUACAGAAGGCGAGCCAAGGCGGCAAUCGAGGAUAUGUAGCAGGGU
apparent Kd [1]: 19.5 nM | apparent Kd [2]: 29.9 nM

AAUAUAAAGAGCUGGCUCCAAAUAACAUGAGGAUCACCCAUGUAGGAUAUCAGCACGAUAAGUGCUGAGAAGGACAUCCAGCUC
apparent Kd [1]: 15 nM | apparent Kd [2]: 15.6 nM

AAUAUAAGAGCUGGACUCUAAAGAACAUGAGGAUCACCCAUGUAGGAUAUCAGCACGAUAAGUGCUGAGAAGGACAACCAGCUC
apparent Kd [1]: 14.1 nM | apparent Kd [2]: 14.6 nM

AAUAUAUUAAGUGAGGAUAUCAUAGAAAAAACAUGAGGAUCACCCAUGUGGGAAACCUGGUCGGGUGAGAAGGCACUUAAUAUAU
apparent Kd [3]: 992 nM | apparent Kd [4]: 88.4 nM

AAUAUGAGCUGGAAUAAACCUGAAACAUGAGGAUCACCCAUGUAGGAUAUCAGCACGAUAAGUGCUGAGAAGGACAACCAGCUC
apparent Kd [1]: 14.6 nM | apparent Kd [2]: 16.6 nM

AAUAUGUUGCAGAAGGCUAUAUUGUGGUAGUACCUCAUGACAUGAGGAUCACCCAUGUUUGUGUUGGAGGAUAUGCAAUAUAUU
apparent Kd [1]: 16.2 nM | apparent Kd [2]: 64.9 nM

AAUCCACAUGAGGAUCACCCAUGUCAGGAUAUCGCGCGCGCGUUUUCGGUCUUUCGCGCGAGAAGGGACGACUG
apparent Kd [1]: 16.1 nM | apparent Kd [2]: 18.8 nM

AAUCGGGAGCAGAAGGCAUGUCAUAAGACAUGAGGAUCACCCAUGUAGUUAAGAUGAAAAUCGCAUGAGGAUAUGCUCCCGUAA
apparent Kd [3]: 115 nM | apparent Kd [4]: 18.5 nM

AAUGCCGUAGGAUAUAUAUGGCAGAUCGCACGUCCUGAAAGACAUGAGGAUCACCCAUGUAGAAGGGCGGAAAC
apparent Kd [1]: 14.7 nM | apparent Kd [2]: 17 nM

AAUGGCUGGUGAACUUGGUCACAUGAGGAUCACCCAUGUUAUGAGGAUAUCGCUGCACAUUGACGUGAGAAGGCAUAGCAAGCC
apparent Kd [1]: 132 nM | apparent Kd [2]: 453 nM

AAUUAGGUCACAGGAUAUACUACAUCCAAUGCUGUAGAAGGGUGACACAUUCUGUGCAGACAUGAGGAUCACCCAUGUAACCAC
apparent Kd [3]: 27.9 nM | apparent Kd [4]: 12.8 nM

AAUUAUAUACAGAAGGAGUUAAAAGGAGUAUUACUAGGAUAUGUUCACAUGAGGAUCACCCAUGUCAUAUUGGGAUUUAUUUUU
apparent Kd [1]: 27.2 nM | apparent Kd [2]: 25.7 nM

AAUUAUUGAUGAGGAUAUUGUGGUGAAACACCACAAGAAGGCAUUAUACACAUGAGGAUCACCCAUGUGAGCCUGAUGCAUAUA
apparent Kd [1]: 17.3 nM | apparent Kd [2]: 28.9 nM

AAUUUAAUACAUGAGGAUCACCCAUGUAAAUUAAUUAAGAUCAAGGAUAUCAGCUCGUUUAGAGCUGAGAAGGUGAUCACAUGU
apparent Kd [3]: 343 nM | apparent Kd [4]: 97 nM
